Calls of active or inactive are those of the source. The calls are words filed in the database; no cut-off is given here.
System: not listed separately
Assay: Growth inhibition of human SF539 cells
Type: functional
Conditions: SF-539
Method in brief: (§1)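 NCI-60 five-dose testing, 10^-8 to 10^-4 M, given only to compounds with significant growth inhibition in the 10 μM one-dose screen. Five-dose assay may be repeated.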

Row | Structure (SMILES) | GI50
1 | O=C1c2ccccc2-c2c1c1ccc([N+](=O)[O-])cc1c(=O)n2C[C@@H](O)[C@H](O)[C@H](O)CO | 1450 nM
2 | O=C1c2ccccc2-c2c1c1ccc([N+](=O)[O-])cc1c(=O)n2C[C@H](O)[C@@H](O)[C@@H](O)[C@H](O)CO | 2570 nM
3 | COc1cc2c3c(n(C[C@H](O)[C@H](O)[C@H](O)CO)c(=O)c2cc1OC)-c1cc2c(cc1C3=O)OCO2 | 28 nM
4 | COc1cc2c3c(n(C[C@H](O)CO)c(=O)c2cc1OC)-c1cc2c(cc1C3=O)OCO2 | 25 nM
5 | O=C1c2ccccc2-c2c1c1ccc([N+](=O)[O-])cc1c(=O)n2C[C@@H](O)[C@@H](O)[C@H](O)CO | 1740 nM

System: MCF7
Assay: Growth inhibition of human MCF7 cells
Type: functional
Conditions: not given
Method in brief: as §1

Row | Structure (SMILES) | GI50
6 | O=C1c2ccccc2-c2c1c1ccc([N+](=O)[O-])cc1c(=O)n2C[C@@H](O)[C@H](O)[C@H](O)CO | 912 nM
7 | O=C1c2ccccc2-c2c1c1ccc([N+](=O)[O-])cc1c(=O)n2C[C@H](O)[C@@H](O)[C@@H](O)[C@H](O)CO | 2950 nM
8 | COc1cc2c3c(n(C[C@H](O)[C@H](O)[C@H](O)CO)c(=O)c2cc1OC)-c1cc2c(cc1C3=O)OCO2 | 59 nM
9 | COc1cc2c3c(n(C[C@H](O)CO)c(=O)c2cc1OC)-c1cc2c(cc1C3=O)OCO2 | 10 nM
10 | O=C1c2ccccc2-c2c1c1ccc([N+](=O)[O-])cc1c(=O)n2C[C@@H](O)[C@@H](O)[C@H](O)CO | 501 nM

System: HOP-62
Assay: Growth inhibition of human HOP62 cells
Type: functional
Conditions: not given
Method in brief: as §1

Row | Structure (SMILES) | GI50
11 | O=C1c2ccccc2-c2c1c1ccc([N+](=O)[O-])cc1c(=O)n2C[C@@H](O)[C@H](O)[C@H](O)CO | 1910 nM
12 | O=C1c2ccccc2-c2c1c1ccc([N+](=O)[O-])cc1c(=O)n2C[C@H](O)[C@@H](O)[C@@H](O)[C@H](O)CO | 5130 nM
13 | COc1cc2c3c(n(C[C@H](O)[C@H](O)[C@H](O)CO)c(=O)c2cc1OC)-c1cc2c(cc1C3=O)OCO2 | 251 nM
14 | COc1cc2c3c(n(C[C@H](O)CO)c(=O)c2cc1OC)-c1cc2c(cc1C3=O)OCO2 | 28 nM

System: DU-145
Assay: Growth inhibition of human DU145 cells
Type: functional
Conditions: not given
Method in brief: as §1

Row | Structure (SMILES) | GI50
15 | O=C1c2ccccc2-c2c1c1ccc([N+](=O)[O-])cc1c(=O)n2C[C@@H](O)[C@H](O)[C@H](O)CO | 3160 nM
16 | O=C1c2ccccc2-c2c1c1ccc([N+](=O)[O-])cc1c(=O)n2C[C@H](O)[C@@H](O)[C@@H](O)[C@H](O)CO | 9550 nM
17 | COc1cc2c3c(n(C[C@H](O)[C@H](O)[C@H](O)CO)c(=O)c2cc1OC)-c1cc2c(cc1C3=O)OCO2 | 479 nM
18 | COc1cc2c3c(n(C[C@H](O)CO)c(=O)c2cc1OC)-c1cc2c(cc1C3=O)OCO2 | 34 nM
19 | O=C1c2ccccc2-c2c1c1ccc([N+](=O)[O-])cc1c(=O)n2C[C@@H](O)[C@@H](O)[C@H](O)CO | 3470 nM

System: OVCAR-3
Assay: Growth inhibition of human OVCAR3 cells
Type: functional
Conditions: not given
Method in brief: as §1

Row | Structure (SMILES) | GI50
20 | O=C1c2ccccc2-c2c1c1ccc([N+](=O)[O-])cc1c(=O)n2C[C@@H](O)[C@H](O)[C@H](O)CO | 1700 nM
21 | O=C1c2ccccc2-c2c1c1ccc([N+](=O)[O-])cc1c(=O)n2C[C@H](O)[C@@H](O)[C@@H](O)[C@H](O)CO | 6030 nM
22 | COc1cc2c3c(n(C[C@H](O)[C@H](O)[C@H](O)CO)c(=O)c2cc1OC)-c1cc2c(cc1C3=O)OCO2 | 22 nM
23 | COc1cc2c3c(n(C[C@H](O)CO)c(=O)c2cc1OC)-c1cc2c(cc1C3=O)OCO2 | 48 nM
24 | O=C1c2ccccc2-c2c1c1ccc([N+](=O)[O-])cc1c(=O)n2C[C@@H](O)[C@@H](O)[C@H](O)CO | 2140 nM

Biological target: Tyrosyl-DNA phosphodiesterase 1 (Homo sapiens, UniProt Q9NUW8)
Assay: Inhibition of recombinant TDP1 (unknown origin) using N14Y as substrate after 15 mins by PAGE analysis
Conditions: not given
Method in brief: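 Substrate is a 5'-[32P]-labelled single-stranded oligonucleotide with a 3'-phosphotyrosine (N14Y). It is incubated with 5 pM recombinant TDP1 ± test compound for 15 min at room temperature. Read-out is a gel.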

Chain of Tyrosyl-DNA phosphodiesterase 1 (Q9NUW8 whole entry): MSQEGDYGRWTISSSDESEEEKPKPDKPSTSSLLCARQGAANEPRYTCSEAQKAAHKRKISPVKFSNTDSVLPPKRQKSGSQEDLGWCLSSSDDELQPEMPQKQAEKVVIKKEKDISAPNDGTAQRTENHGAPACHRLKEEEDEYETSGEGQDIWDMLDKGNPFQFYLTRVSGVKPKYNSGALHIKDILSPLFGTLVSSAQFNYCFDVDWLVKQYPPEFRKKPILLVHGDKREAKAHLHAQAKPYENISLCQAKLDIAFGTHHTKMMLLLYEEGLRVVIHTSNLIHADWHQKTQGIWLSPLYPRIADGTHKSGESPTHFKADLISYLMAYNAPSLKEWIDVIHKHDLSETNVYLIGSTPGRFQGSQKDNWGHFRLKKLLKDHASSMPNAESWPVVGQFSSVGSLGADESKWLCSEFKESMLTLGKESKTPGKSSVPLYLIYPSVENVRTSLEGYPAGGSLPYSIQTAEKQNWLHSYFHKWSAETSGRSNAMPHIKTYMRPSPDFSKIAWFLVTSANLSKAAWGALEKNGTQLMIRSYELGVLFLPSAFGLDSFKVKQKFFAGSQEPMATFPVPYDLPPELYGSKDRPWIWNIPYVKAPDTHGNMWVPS

Row | Structure (SMILES) | IC50
25 | COc1cc2c3c(n(C[C@@H](O)[C@@H](O)[C@H](O)[C@H](O)CO)c(=O)c2cc1OC)-c1cc2c(cc1C3=O)OCO2 | > 111000 nM
26 | O=C1c2ccccc2-c2c1c1ccc([N+](=O)[O-])cc1c(=O)n2C[C@H](O)[C@@H](O)[C@@H](O)[C@H](O)CO | > 111000 nM
27 | COc1cc2c3c(n(C[C@H](O)[C@@H](O)[C@H](O)[C@H](O)CO)c(=O)c2cc1OC)-c1cc2c(cc1C3=O)OCO2 | > 111000 nM
28 | COc1cc2c3c(n(C[C@H](O)CO)c(=O)c2cc1OC)-c1cc2c(cc1C3=O)OCO2 | > 111000 nM

Biological target: T1, DNA topoisomerase 1 (Homo sapiens) (UniProt P11387)
T1 sequence (whole entry): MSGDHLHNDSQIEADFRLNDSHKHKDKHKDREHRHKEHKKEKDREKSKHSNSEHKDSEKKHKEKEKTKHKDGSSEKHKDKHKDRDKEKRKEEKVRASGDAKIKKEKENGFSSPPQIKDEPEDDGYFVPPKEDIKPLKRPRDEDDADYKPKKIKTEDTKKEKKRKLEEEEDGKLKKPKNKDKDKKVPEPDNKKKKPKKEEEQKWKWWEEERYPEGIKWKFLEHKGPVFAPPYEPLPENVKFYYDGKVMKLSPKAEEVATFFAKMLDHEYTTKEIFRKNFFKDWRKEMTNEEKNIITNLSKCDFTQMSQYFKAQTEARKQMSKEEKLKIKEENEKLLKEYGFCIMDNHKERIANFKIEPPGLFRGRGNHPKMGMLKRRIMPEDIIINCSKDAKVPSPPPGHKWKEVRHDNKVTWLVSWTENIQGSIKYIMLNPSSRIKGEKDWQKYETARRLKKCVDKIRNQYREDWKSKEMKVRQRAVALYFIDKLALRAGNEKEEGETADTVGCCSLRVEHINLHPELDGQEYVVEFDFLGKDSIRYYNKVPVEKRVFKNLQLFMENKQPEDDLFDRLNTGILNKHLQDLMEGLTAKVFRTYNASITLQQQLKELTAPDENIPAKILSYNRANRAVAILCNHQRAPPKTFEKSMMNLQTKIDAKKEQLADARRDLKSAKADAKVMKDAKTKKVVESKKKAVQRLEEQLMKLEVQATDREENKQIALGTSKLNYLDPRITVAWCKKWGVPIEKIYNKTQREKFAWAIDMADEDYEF
Assay: Inhibition of recombinant topoisomerase-1 (unknown origin) assessed as inhibition of 3'-[32P]-labeled DNA cleavage at 0.1 to 100 uM after 20 mins by PAGE analysis relative to control
Conditions: not given

Row | Structure (SMILES) | inhibition
29 | O=C1c2ccccc2-c2c1c1ccc([N+](=O)[O-])cc1c(=O)n2C[C@@H]1O[C@H](CO)[C@@H](O)[C@H](O)[C@H]1O | 50%
30 | COc1cc2c3c(n(C[C@@H]4O[C@H](CO)[C@@H](O)[C@H](O)[C@H]4O)c(=O)c2cc1OC)-c1cc2c(cc1C3=O)OCO2 | 50%
31 | COc1cc2c3c(n(C[C@H](O)[C@@H](O)[C@@H](O)[C@H](O)CO)c(=O)c2cc1OC)-c1cc2c(cc1C3=O)OCO2 | 50%
32 | COc1cc2c3c(n(C[C@@H](O)[C@@H](O)[C@H](O)[C@H](O)CO)c(=O)c2cc1OC)-c1cc2c(cc1C3=O)OCO2 | Active
33 | O=C1c2ccccc2-c2c1c1ccc([N+](=O)[O-])cc1c(=O)n2C[C@@H](O)[C@H](O)[C@H](O)CO | Active
34 | O=C1c2ccccc2-c2c1c1ccc([N+](=O)[O-])cc1c(=O)n2C[C@H](O)[C@@H](O)[C@@H](O)[C@H](O)CO | Active
35 | COc1cc2c3c(n(C[C@H](O)[C@@H](O)[C@H](O)[C@H](O)CO)c(=O)c2cc1OC)-c1cc2c(cc1C3=O)OCO2 | 75%
36 | COc1cc2c3c(n(C[C@H](O)[C@H](O)[C@H](O)CO)c(=O)c2cc1OC)-c1cc2c(cc1C3=O)OCO2 | 75%
37 | COc1cc2c3c(n(C[C@H](O)CO)c(=O)c2cc1OC)-c1cc2c(cc1C3=O)OCO2 | Active
38 | O=C1c2ccccc2-c2c1c1ccc([N+](=O)[O-])cc1c(=O)n2C[C@@H](O)[C@@H](O)[C@H](O)CO | Active

System: UACC-62
Assay: Growth inhibition of human UACC62 cells
Type: functional
Conditions: not given
Method in brief: as §1

Row | Structure (SMILES) | GI50
39 | COc1cc2c3c(n(C[C@H](O)[C@H](O)[C@H](O)CO)c(=O)c2cc1OC)-c1cc2c(cc1C3=O)OCO2 | 62 nM
40 | COc1cc2c3c(n(C[C@H](O)CO)c(=O)c2cc1OC)-c1cc2c(cc1C3=O)OCO2 | 17 nM
41 | O=C1c2ccccc2-c2c1c1ccc([N+](=O)[O-])cc1c(=O)n2C[C@@H](O)[C@@H](O)[C@H](O)CO | 1100 nM

System: HCT-116
Assay: Growth inhibition of human HCT116 cells
Type: functional
Conditions: not given
Method in brief: as §1

Row | Structure (SMILES) | GI50
42 | O=C1c2ccccc2-c2c1c1ccc([N+](=O)[O-])cc1c(=O)n2C[C@@H](O)[C@H](O)[C@H](O)CO | 1350 nM
43 | COc1cc2c3c(n(C[C@H](O)[C@H](O)[C@H](O)CO)c(=O)c2cc1OC)-c1cc2c(cc1C3=O)OCO2 | 148 nM
44 | COc1cc2c3c(n(C[C@H](O)CO)c(=O)c2cc1OC)-c1cc2c(cc1C3=O)OCO2 | 21 nM
45 | O=C1c2ccccc2-c2c1c1ccc([N+](=O)[O-])cc1c(=O)n2C[C@@H](O)[C@@H](O)[C@H](O)CO | 1200 nM

System: SN12C
Assay: Growth inhibition of human SN12C cells
Type: functional
Conditions: not given
Method in brief: as §1

Row | Structure (SMILES) | GI50
46 | O=C1c2ccccc2-c2c1c1ccc([N+](=O)[O-])cc1c(=O)n2C[C@H](O)[C@@H](O)[C@@H](O)[C@H](O)CO | 4270 nM
47 | COc1cc2c3c(n(C[C@H](O)[C@H](O)[C@H](O)CO)c(=O)c2cc1OC)-c1cc2c(cc1C3=O)OCO2 | 229 nM
48 | COc1cc2c3c(n(C[C@H](O)CO)c(=O)c2cc1OC)-c1cc2c(cc1C3=O)OCO2 | 30 nM
49 | O=C1c2ccccc2-c2c1c1ccc([N+](=O)[O-])cc1c(=O)n2C[C@@H](O)[C@@H](O)[C@H](O)CO | 2690 nM

System: not listed separately
Assay: Cytotoxicity against human NCI60 cells assessed as cell growth at 10 uM relative to vehicle-treated control
Type: functional
Conditions: read-out: Activity
Method in brief: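 NCI-60 one-dose screen: roughly 60 human cancer cell lines exposed to 10^-5 M (10 μM) compound. Value is growth percent of treated cells relative to vehicle-treated control, averaged across the panel.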

Row | Structure (SMILES) | growth at 10 µM
50 | O=C1c2ccccc2-c2c1c1ccc([N+](=O)[O-])cc1c(=O)n2C[C@@H]1O[C@H](CO)[C@@H](O)[C@H](O)[C@H]1O | 77.4%
51 | COc1cc2c3c(n(C[C@@H]4O[C@H](CO)[C@@H](O)[C@H](O)[C@H]4O)c(=O)c2cc1OC)-c1cc2c(cc1C3=O)OCO2 | 97.7%
52 | COc1cc2c3c(n(C[C@H](O)[C@@H](O)[C@@H](O)[C@H](O)CO)c(=O)c2cc1OC)-c1cc2c(cc1C3=O)OCO2 | 82.3%
53 | COc1cc2c3c(n(C[C@@H](O)[C@@H](O)[C@H](O)[C@H](O)CO)c(=O)c2cc1OC)-c1cc2c(cc1C3=O)OCO2 | 79.5%
54 | O=C1c2ccccc2-c2c1c1ccc([N+](=O)[O-])cc1c(=O)n2C[C@@H](O)[C@H](O)[C@H](O)CO | -9.21%
55 | O=C1c2ccccc2-c2c1c1ccc([N+](=O)[O-])cc1c(=O)n2C[C@H](O)[C@@H](O)[C@@H](O)[C@H](O)CO | 51.5%
56 | COc1cc2c3c(n(C[C@H](O)[C@@H](O)[C@H](O)[C@H](O)CO)c(=O)c2cc1OC)-c1cc2c(cc1C3=O)OCO2 | 87.5%
57 | COc1cc2c3c(n(C[C@H](O)[C@H](O)[C@H](O)CO)c(=O)c2cc1OC)-c1cc2c(cc1C3=O)OCO2 | 46.9%
58 | COc1cc2c3c(n(C[C@H](O)CO)c(=O)c2cc1OC)-c1cc2c(cc1C3=O)OCO2 | 7.1%
59 | O=C1c2ccccc2-c2c1c1ccc([N+](=O)[O-])cc1c(=O)n2C[C@@H](O)[C@@H](O)[C@H](O)CO | -16.1%
